Data: ChEMBL document CHEMBL4732237, “Discovery of 4-alkoxy-2-aryl-6,7-dimethoxyquinolines as a new class of topoisomerase I inhibitors endowed with potent in vitro anticancer activity” (2021)

Columns and labels:
Format in all cases: functional
Settings in all cases: read-out: GI
[1] = test system: PC-3; assay: Growth inhibition of human PC-3 cells at 10 uM incubated for 48 hrs by sulforhodamine B assay relative to control
Outline: (§1)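 NCI one-dose screen. Cells grown in RPMI 1640 with 5% FBS and 2 mM L-glutamine, plated and incubated 24 h at 37 °C, 5% CO2. DMSO-dissolved drug added, then 48 h further incubation. Adherent cells fixed with cold TCA, suspension cells fixed after settling. Stained with 0.4% SRB, absorbance read at 515 nm. Reported as percent growth relative to no-drug control and time-zero cell number.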

[2] = test system: A498; assay: Growth inhibition of human A498 cells at 10 uM incubated for 48 hrs by sulforhodamine B assay relative to control
Outline: (§2)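 NCI one-dose screen across a 59-line panel. Cells were grown in RPMI 1640 with 5% FBS and 2 mM L-glutamine, plated and pre-incubated 24 h, then exposed to drug for 48 h at 37 °C, 5% CO2. Adherent cells were fixed with cold TCA (10% final), stained with 0.4% SRB in 1% acetic acid and read at 515 nm. Result is percent growth relative to no-drug control and time-zero cell count.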

[3] = test system: COLO 205; assay: Growth inhibition of human COLO 205 cells at 10 uM incubated for 48 hrs by sulforhodamine B assay relative to control
Outline: (§3)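 NCI-60 single-dose screen. Cells were grown in RPMI 1640 with 5% FBS and 2 mM L-glutamine and plated 24 h before drug addition. Compound was added at one concentration in DMSO-derived medium and incubated for 48 h at 37 °C in 5% CO2. Read-out was SRB protein stain at 515 nm. Result is percent growth versus the no-drug control and the time-zero cell count; values below 0 indicate lethality.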

[4] = test system: NCI-H522; assay: Growth inhibition of human NCI-H522 cells at 10 uM incubated for 48 hrs by sulforhodamine B assay relative to control; outline: as §1
[5] = test system: MDA-MB-231; assay: Growth inhibition of human MDA-MB-231 cells at 10 uM incubated for 48 hrs by sulforhodamine B assay relative to control; outline: as §3
[6] = test system: SF-295; assay: Growth inhibition of human SF-295 cells at 10 uM incubated for 48 hrs by sulforhodamine B assay relative to control; outline: as §1
[7] = test system: LOX IMVI; assay: Growth inhibition of human LOX IMVI cells at 10 uM incubated for 48 hrs by sulforhodamine B assay relative to control; outline: as §3
[8] = test system: OVCAR-4; assay: Growth inhibition of human OVCAR-4 cells at 10 uM incubated for 48 hrs by sulforhodamine B assay relative to control; outline: as §1
[9] = test system: BT-549; assay: Growth inhibition of human BT-549 cells at 10 uM incubated for 48 hrs by sulforhodamine B assay relative to control; outline: as §3
[10] = test system: SN12C; assay: Growth inhibition of human SN12C cells at 10 uM incubated for 48 hrs by sulforhodamine B assay relative to control; outline: as §1
[11] = test system: OVCAR-5; assay: Growth inhibition of human OVCAR-5 cells at 10 uM incubated for 48 hrs by sulforhodamine B assay relative to control; outline: as §1
[12] = test system: OVCAR-3; assay: Growth inhibition of human OVCAR-3 cells at 10 uM incubated for 48 hrs by sulforhodamine B assay relative to control; outline: as §1
[13] = test system: UACC-62; assay: Growth inhibition of human UACC-62 cells at 10 uM incubated for 48 hrs by sulforhodamine B assay relative to control; outline: as §2
[14] = test system: UO-31; assay: Growth inhibition of human UO-31 cells at 10 uM incubated for 48 hrs by sulforhodamine B assay relative to control; outline: as §2
[15] = test system: Malme-3M; assay: Growth inhibition of human Malme-3M cells at 10 uM incubated for 48 hrs by sulforhodamine B assay relative to control; outline: as §1
[16] = test system: MCF7; assay: Growth inhibition of human MCF7 cells at 10 uM incubated for 48 hrs by sulforhodamine B assay relative to control; outline: as §3
[17] = test system: M14; assay: Growth inhibition of human M14 cells at 10 uM incubated for 48 hrs by sulforhodamine B assay relative to control; outline: as §3
[18] = test system: NCI-H322M; assay: Growth inhibition of human NCI-H322M cells at 10 uM incubated for 48 hrs by sulforhodamine B assay relative to control; outline: as §1
[19] = test system: IGROV-1; assay: Growth inhibition of human IGROV-1 cells at 10 uM incubated for 48 hrs by sulforhodamine B assay relative to control; outline: as §3
[20] = test system: MOLT-4; assay: Growth inhibition of human MOLT-4 cells at 10 uM incubated for 48 hrs by sulforhodamine B assay relative to control; outline: as §1
[21] = test system: MDA-MB-435; assay: Growth inhibition of human MDA-MB-435 cells at 10 uM incubated for 48 hrs by sulforhodamine B assay relative to control; outline: as §3
[22] = test system: K562; assay: Growth inhibition of human K562 cells at 10 uM incubated for 48 hrs by sulforhodamine B assay relative to control; outline: as §3
[23] = test system: NCI-H226; assay: Growth inhibition of human NCI-H226 cells at 10 uM incubated for 48 hrs by sulforhodamine B assay relative to control; outline: as §1
[24] = test system: SK-MEL-28; assay: Growth inhibition of human SK-MEL-28 cells at 10 uM incubated for 48 hrs by sulforhodamine B assay relative to control; outline: as §1
[25] = test system: Hs-578T; assay: Growth inhibition of human HS-578T cells at 10 uM incubated for 48 hrs by sulforhodamine B assay relative to control; outline: as §3
[26] = test system: HOP-92; assay: Growth inhibition of human HOP-92 cells at 10 uM incubated for 48 hrs by sulforhodamine B assay relative to control; outline: as §3
[27] = test system: SK-OV-3; assay: Growth inhibition of human SK-OV-3 cells at 10 uM incubated for 48 hrs by sulforhodamine B assay relative to control; outline: as §1
[28] = test system: NCI/ADR-RES; assay: Growth inhibition of human NCI/ADR-RES cells at 10 uM incubated for 48 hrs by sulforhodamine B assay relative to control; outline: as §1
[29] = test system: SNB-19; assay: Growth inhibition of human SNB-19 cells at 10 uM incubated for 48 hrs by sulforhodamine B assay relative to control; outline: as §1
[30] = test system: SK-MEL-2; assay: Growth inhibition of human SK-MEL-2 cells at 10 uM incubated for 48 hrs by sulforhodamine B assay relative to control; outline: as §1
[31] = test system: NCI-H23; assay: Growth inhibition of human NCI-H23 cells at 10 uM incubated for 48 hrs by sulforhodamine B assay relative to control; outline: as §1
[32] = test system: SNB-75; assay: Growth inhibition of human SNB-75 cells at 10 uM incubated for 48 hrs by sulforhodamine B assay relative to control; outline: as §1
[33] = test system: T47D; assay: Growth inhibition of human T47D cells at 10 uM incubated for 48 hrs by sulforhodamine B assay relative to control; outline: as §2
[34] = test system: SF-268; assay: Growth inhibition of human SF-268 cells at 10 uM incubated for 48 hrs by sulforhodamine B assay relative to control; outline: as §1
[35] = test system: HOP-62; assay: Growth inhibition of human HOP-62 cells at 10 uM incubated for 48 hrs by sulforhodamine B assay relative to control; outline: as §3
[36] = test system: HL-60(TB); assay: Growth inhibition of human HL-60(TB) cells at 10 uM incubated for 48 hrs by sulforhodamine B assay relative to control
Outline: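 NCI-60 one-dose screen: same culture, 48 h drug exposure and SRB read-out. Reported as percent growth relative to no-drug control and to time-zero cell number; 0–100 means growth inhibition, below 0 means lethality.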

| SMILES | inhibition of growth at 10 µM [1] [%] | inhibition of growth at 10 µM [2] [%] | inhibition of growth at 10 µM [3] [%] | inhibition of growth at 10 µM [4] [%] | inhibition of growth at 10 µM [5] [%] | inhibition of growth at 10 µM [6] [%] | inhibition of growth at 10 µM [7] [%] | inhibition of growth at 10 µM [8] [%] | inhibition of growth at 10 µM [9] [%] | inhibition of growth at 10 µM [10] [%] | inhibition of growth at 10 µM [11] [%] | inhibition of growth at 10 µM [12] [%] | inhibition of growth at 10 µM [13] [%] | inhibition of growth at 10 µM [14] [%] | inhibition of growth at 10 µM [15] [%] | inhibition of growth at 10 µM [16] [%] | inhibition of growth at 10 µM [17] [%] | inhibition of growth at 10 µM [18] [%] | inhibition of growth at 10 µM [19] [%] | inhibition of growth at 10 µM [20] [%] | also measured |
| --- | --- | --- | --- | --- | --- | --- | --- | --- | --- | --- | --- | --- | --- | --- | --- | --- | --- | --- | --- | --- | --- |
| COc1cc2nc(-c3ccc(Cl)cc3)cc(OCCCN3CCCC3)c2cc1OC | 62 | 62 | 62 | 62 | 62 | 62 | 62 | 62 | 62 | 62 | 62 | 62 | 62 | 62 | 62 | 62 | 62 | 62 | 62 | 62 | inhibition of growth at 10 µM [21]: 62%; inhibition of growth at 10 µM [22]: 62%; inhibition of growth at 10 µM [23]: 62%; inhibition of growth at 10 µM [24]: 62%; inhibition of growth at 10 µM [25]: 62%; inhibition of growth at 10 µM [26]: 62%; inhibition of growth at 10 µM [27]: 62%; inhibition of growth at 10 µM [28]: 62%; inhibition of growth at 10 µM [29]: 62%; inhibition of growth at 10 µM [30]: 62%; inhibition of growth at 10 µM [31]: 62%; inhibition of growth at 10 µM [32]: 62%; inhibition of growth at 10 µM [33]: 62%; inhibition of growth at 10 µM [34]: 62%; inhibition of growth at 10 µM [35]: 62%; inhibition of growth at 10 µM [36]: 62% |
| COc1cc2nc(-c3ccc(Cl)cc3)cc(OCCCN3CCCCC3)c2cc1OC | 62 | 62 | 62 | 62 | 62 | 62 | 62 | 62 | 62 | 62 | 62 | 62 | 62 | 62 | 62 | 62 | 62 | 62 | 62 | 62 | inhibition of growth at 10 µM [21]: 62%; inhibition of growth at 10 µM [22]: 62%; inhibition of growth at 10 µM [23]: 62%; inhibition of growth at 10 µM [24]: 62%; inhibition of growth at 10 µM [25]: 62%; inhibition of growth at 10 µM [26]: 62%; inhibition of growth at 10 µM [27]: 62%; inhibition of growth at 10 µM [28]: 62%; inhibition of growth at 10 µM [29]: 62%; inhibition of growth at 10 µM [30]: 62%; inhibition of growth at 10 µM [31]: 62%; inhibition of growth at 10 µM [32]: 62%; inhibition of growth at 10 µM [33]: 62%; inhibition of growth at 10 µM [34]: 62%; inhibition of growth at 10 µM [35]: 62%; inhibition of growth at 10 µM [36]: 62% |
| COc1cc2nc(-c3ccc(Cl)cc3)cc(OCCCN3CCC(O)CC3)c2cc1OC | 62 | 62 | 62 | 62 | 62 | 62 | 62 | 62 | 62 | 62 | 62 | 62 | 62 | 62 | 62 | 62 | 62 | 62 | 62 | 62 | inhibition of growth at 10 µM [21]: 62%; inhibition of growth at 10 µM [22]: 62%; inhibition of growth at 10 µM [23]: 62%; inhibition of growth at 10 µM [24]: 62%; inhibition of growth at 10 µM [25]: 62%; inhibition of growth at 10 µM [26]: 62%; inhibition of growth at 10 µM [27]: 62%; inhibition of growth at 10 µM [28]: 62%; inhibition of growth at 10 µM [29]: 62%; inhibition of growth at 10 µM [30]: 62%; inhibition of growth at 10 µM [31]: 62%; inhibition of growth at 10 µM [32]: 62%; inhibition of growth at 10 µM [33]: 62%; inhibition of growth at 10 µM [34]: 62%; inhibition of growth at 10 µM [35]: 62%; inhibition of growth at 10 µM [36]: 62% |
| COc1cc2nc(-c3ccco3)cc(OCCCN3CCC(O)CC3)c2cc1OC | 46 | 46 | 46 | 46 | 46 | 46 | 46 | 46 | 46 | 46 | 46 | 46 | 46 | 46 | 46 | 46 | 46 | 46 | 46 | 46 | inhibition of growth at 10 µM [21]: 46%; inhibition of growth at 10 µM [22]: 46%; inhibition of growth at 10 µM [23]: 46%; inhibition of growth at 10 µM [24]: 46%; inhibition of growth at 10 µM [25]: 46%; inhibition of growth at 10 µM [26]: 46%; inhibition of growth at 10 µM [27]: 46%; inhibition of growth at 10 µM [28]: 46%; inhibition of growth at 10 µM [29]: 46%; inhibition of growth at 10 µM [30]: 46%; inhibition of growth at 10 µM [31]: 46%; inhibition of growth at 10 µM [32]: 46%; inhibition of growth at 10 µM [33]: 46%; inhibition of growth at 10 µM [34]: 46%; inhibition of growth at 10 µM [35]: 46%; inhibition of growth at 10 µM [36]: 46% |
